What was measured:
Type in all cases: functional
Rattus norvegicus [1] = test: Rise in the glucose level 100 mg/kg oral dose in fasted nondiabetic rats
In short: (§1)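 Fasted rats (18 h) were given oral drug or vehicle 60 min before 1.0 g/kg oral glucose, with glucose-oxidase readings on tail blood at 0 and 30 min. The change from 0 min was corrected by subtracting the change in vehicle rats given no glucose. Groups were compared with vehicle by ANOVA/Dunnett (p ≤ 0.05). % inhibition = 100(ΔGV − ΔGD)/ΔGV.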

Rattus norvegicus [2] = test: Rise in the blood glucose level after 30 min following 100 mg/kg oral dose in fasted nondiabetic rats
In short: (§2)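 Rats fasted 18 h, dosed orally (0.5% w/v methylcellulose suspension or aqueous solution; controls got the same vehicle) 60 min before an oral glucose load of 1.0 g/kg. Tail-vein blood was taken just before (0 min) and 30 min after glucose. Whole blood was deproteinized with Ba(OH)2/ZnSO4 and glucose read by glucose oxidase. Values are mean ± SEM, n rats per group.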

Rattus norvegicus [3] = test: Rise in the blood glucose level after 0 min following 100 mg/kg oral dose in fasted nondiabetic rats; in short: as §2
Rattus norvegicus [4] = test: Percent inhibition of glucose rise, following 100 mg/kg oral dose in fasted nondiabetic rats
In short: (§3)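 Rats fasted 18 h were dosed orally around 9 a.m. with drug or vehicle (0.5% w/v methylcellulose suspension or aqueous solution), dosed on salt-free basis by mean group body weight, 60 min before oral glucose 1.0 g/kg. Tail-vein blood at 0 and 30 min, glucose oxidase on deproteinized whole blood. Rise corrected for no-glucose vehicle rats; %inhibition = 100(ΔGV−ΔGD)/ΔGV; mean ± SEM.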

Rattus norvegicus [5] = test: Percent inhibition of glucose rise, following 200 mg/kg oral dose in fasted nondiabetic rats; in short: as §3
Rattus norvegicus [6] = test: Rise in the blood glucose level at 200 mg/kg oral dose in fasted nondiabetic rats; in short: as §1
Rattus norvegicus [7] = test: Rise in the blood glucose level after 30 min following 200 mg/kg oral dose in fasted nondiabetic rats; in short: as §2
Rattus norvegicus [8] = test: Rise in the blood glucose level at 100 mg/kg oral dose in fasted nondiabetic rats; in short: as §1
Rattus norvegicus [9] = test: Rise in the blood glucose level after 0 min following 200 mg/kg oral dose in fasted nondiabetic rats; in short: as §2
Rattus norvegicus [10] = test: Rise in the blood glucose level at 300 mg/kg oral dose in fasted nondiabetic rats; in short: as §1
Rattus norvegicus [11] = test: Rise in the blood glucose level after 0 min following 150 mg/kg oral dose in fasted nondiabetic rats; in short: as §2
Rattus norvegicus [12] = test: Rise in the blood glucose level at 10 mg/kg oral dose in fasted nondiabetic rats; in short: as §1
Rattus norvegicus [13] = test: Rise in the blood glucose level after 30 min following 10 mg/kg oral dose in fasted nondiabetic rats; in short: as §2
Rattus norvegicus [14] = test: Rise in the blood glucose level after 0 min following 300 mg/kg oral dose in fasted nondiabetic rats; in short: as §2
Rattus norvegicus [15] = test: Rise in the blood glucose level after 30 min following 50 mg/kg oral dose in fasted nondiabetic rats; in short: as §2
Rattus norvegicus [16] = test: Rise in the blood glucose level after 0 min following 10 mg/kg oral dose in fasted nondiabetic rats; in short: as §2
Rattus norvegicus [17] = test: Rise in the blood glucose level after 30 min following 300 mg/kg oral dose in fasted nondiabetic rats; in short: as §2
Rattus norvegicus [18] = test: Percent inhibition of glucose rise, following 50 mg/kg oral dose in fasted nondiabetic rats; in short: as §3
Rattus norvegicus [19] = test: Percent inhibition of glucose rise, following 150 mg/kg oral dose in fasted nondiabetic rats; in short: as §3
Rattus norvegicus [20] = test: Percent inhibition of glucose rise, following 300 mg/kg oral dose in fasted nondiabetic rats; in short: as §3
Rattus norvegicus [21] = test: Rise in the blood glucose level at 50 mg/kg oral dose in fasted nondiabetic rats; in short: as §1
Rattus norvegicus [22] = test: Rise in the blood glucose level after 30 min following 150 mg/kg oral dose in fasted nondiabetic rats; in short: as §2
Rattus norvegicus [23] = test: Percent inhibition of glucose rise, following 10 mg/kg oral dose in fasted nondiabetic rats; in short: as §3
Rattus norvegicus [24] = test: Rise in the blood glucose level at 150 mg/kg oral dose in fasted nondiabetic rats; in short: as §1
Rattus norvegicus [25] = test: Rise in the blood glucose level after 0 min following 50 mg/kg oral dose in fasted nondiabetic rats; in short: as §2

| Compound | Glucose rise (Rattus norvegicus [1]) [mg/dL] | Glucose rise (Rattus norvegicus [2]) [mg/dL] | Glucose rise (Rattus norvegicus [3]) [mg/dL] | inhibition in vivo at 100 mg/kg (Rattus norvegicus [4]) [%] | also measured |
| --- | --- | --- | --- | --- | --- |
| N=C(N)/N=C(\N)NCC1OC(O)[C@H](O)C(O)C1O (some centres undefined) | 77 | 145 | 68 | -14 |  |
| COC1OC(C/N=C(/N)N=C(N)N)[C@@H](OCc2ccccc2)C(OCc2ccccc2)[C@H]1OCc1ccccc1 (some centres undefined) | 41 | 123 | 82 | 47 |  |
| CC1(C)O[C@@H]2CO[C@@]3(C/N=C(/N)N=C(N)N)OC(C)(C)OC3[C@@H]2O1 (some centres undefined) | 85 | 152 | 67 | -29 |  |
| N=C(N)/N=C(\NCCc1ccccc1)NC1OC(CO)[C@@H](O)C(O)[C@H]1O (some centres undefined) | 63 | 137 | 74 | 9 |  |
| CO[C@H]1OC(CNC(=N)NC(=N)N)[C@@H](O)C(O)[C@H]1O (some centres undefined) | 61 | 133 | 72 | 12 |  |
| N=C(N)/N=C(\N)NCCC1OC(CO)[C@@H](O)C1O (some centres undefined) | 53 | 127 | 74 | 26 |  |
| N=C(N)/N=C(\S)NC1OC(CO)[C@@H](O)C(O)[C@H]1O (some centres undefined) | 63 | 139 | 76 | 9 |  |
| CC1(C)OC2C(C/N=C(\N)N=C(N)N)O[C@@H]3OC(C)(C)O[C@@H]3C2O1 (some centres undefined) | 74 | 141 | 67 | -12 |  |
| CC1(C)O[C@H]2OC3C(OC(C)(C)O[C@@H]3C/N=C(\N)N=C(N)N)[C@H]2O1 (some centres undefined) |  | 118 | 78 | 48 | inhibition in vivo at 200 mg/kg (Rattus norvegicus [5]): 45%; Glucose rise (Rattus norvegicus [6]): 43 mg/dL; Glucose rise (Rattus norvegicus [7]): 121 mg/dL; Glucose rise (Rattus norvegicus [8]): 40 mg/dL; Glucose rise (Rattus norvegicus [9]): 78 mg/dL |
| CN(C)C(=N)NC(=N)N [METFORMIN] | 45 | 113 | 68 | 41 |  |
| N=C(N)NC(=N)NCCc1ccccc1 [PHENFORMIN] |  | 101 | 70 | 64 | Glucose rise (Rattus norvegicus [10]): 21 mg/dL; Glucose rise (Rattus norvegicus [11]): 58 mg/dL; Glucose rise (Rattus norvegicus [12]): 68 mg/dL; Glucose rise (Rattus norvegicus [13]): 129 mg/dL; Glucose rise (Rattus norvegicus [14]): 70 mg/dL; Glucose rise (Rattus norvegicus [8]): 31 mg/dL; Glucose rise (Rattus norvegicus [15]): 98 mg/dL; Glucose rise (Rattus norvegicus [16]): 61 mg/dL; Glucose rise (Rattus norvegicus [17]): 21 mg/dL; inhibition in vivo at 50 mg/kg (Rattus norvegicus [18]): 57%; inhibition in vivo at 150 mg/kg (Rattus norvegicus [19]): 71%; inhibition in vivo at 300 mg/kg (Rattus norvegicus [20]): 81%; Glucose rise (Rattus norvegicus [21]): 35 mg/dL; Glucose rise (Rattus norvegicus [22]): 84 mg/dL; inhibition in vivo at 10 mg/kg (Rattus norvegicus [23]): 0%; Glucose rise (Rattus norvegicus [24]): 26 mg/dL; Glucose rise (Rattus norvegicus [25]): 63 mg/dL |

From ChEMBL document CHEMBL1124586, “Carbohydrate biguanides as potential hypoglycemic agents” (1989)
